Experimental data pooled from the literature.
Each line is one published result; the experiments were not run side by side.
PBRM1 BD2: Protein polybromo-1, BD2 (PBRM1, Homo sapiens, UniProt Q86U86)
BRD2 BD1: Bromodomain-containing protein 2, BD1 (BRD2, Homo sapiens, UniProt P25440)
PBRM1 bromodomain: Protein polybromo-1, bromodomain (PBRM1, Homo sapiens, UniProt Q86U86)
ADORA2B: Adenosine receptor A2b (ADORA2B, Homo sapiens, UniProt P29275)
ERBB3: Receptor tyrosine-protein kinase erbB-3 (ERBB3, Homo sapiens, UniProt P21860)

| Compound | target | test | system | setting | endpoint | value |
| --- | --- | --- | --- | --- | --- | --- |
| CN(C)/C=C1\CCCn2c1nc(=O)c1c(Cl)cccc12 | PBRM1 BD2 | thermal stability, DSF |  | 100 µM | ΔTm | 1.44 °C |
| Oc1ccc(-c2nc(-c3ccncc3)c(-c3ccc(F)cc3)[nH]2)cc1 | BRD2 BD1 | thermal stability, DSF |  | 10 µM | ΔTm | 1.18 °C |
| CC/C=C1\CCn2c1nc(=O)c1c(Cl)cccc12 | PBRM1 bromodomain | thermal stability, DSF |  | 100 µM | ΔTm | 5.03 °C |
| Cc1cnc(Nc2ccc(OCCN3CCCC3)cc2)nc1Nc1cccc(S(=O)(=O)NC(C)(C)C)c1 | BRD2 BD1 | thermal stability, DSF |  | 10 µM | ΔTm | 2.4 °C |
| CCC1=C[C@@H]2CN(C1)Cc1c([nH]c3ccccc13)[C@@](C(=O)OC)(c1cc3c(cc1OC)N(C)[C@H]1[C@@](O)(C(=O)OC)[C@H](OC(C)=O)[C@]4(CC)C=CCN5CC[C@]31[C@@H]54)C2 | Organic cation/carnitine transporter 2 (SLC22A5, Homo sapiens, UniProt O76082) | transporter uptake, inhibitor | HEK293 | 100 µM | remaining activity | 15.3% |
| CCC(/C=C1\CCn2c1nc(=O)c1c(Cl)cccc12)CC | PBRM1 bromodomain | thermal stability, DSF |  | 100 µM | ΔTm | 10.3 °C |
| C[S+]([O-])c1ccc(-c2nc(-c3ccncc3)c(-c3ccc(F)cc3)[nH]2)cc1 (stereo not drawn) | Protein polybromo-1, BD1 (PBRM1, Homo sapiens, UniProt Q86U86) | thermal stability, DSF |  | 10 µM | ΔTm | 0.28 °C |
| CCCCCCN1CCCn2c1nc1c2c(=O)n(C)c(=O)n1C | ADORA2B | ligand displacement, radioligand |  | 10 µM, cell membranes | inhibition | 9% |
| CC(C)(O)[C@H]1CC[C@H](Nc2ccc3ncc(-c4cccc(C(F)(F)F)c4)n3n2)CC1 | Serine/threonine-protein kinase N3 (PKN3, Homo sapiens, UniProt Q6P5Z2) | enzyme activity, inhibitor |  | 1 µM | remaining activity | 40.2% |
| CCCOc1ccc(OC)c(F)c1C(=O)c1ccc(C(=O)N[C@@H]2CNC[C@H]2NC(=O)c2ccc3[nH]ncc3c2)cc1 | Tyrosine-protein kinase ABL1 (Abl1, Mus musculus, UniProt P00520) | enzyme activity, inhibitor |  | 10 µM | remaining activity | 63% |
| CCC(/C=C1\CCn2c1nc(=O)c1ccc(O)cc12)CC | PBRM1 BD2 | thermal stability, DSF |  | 100 µM | ΔTm | 3.49 °C |
| Cc1cc2c(cc1N1C(=O)c3cccc4c(Cl)ccc(c34)C1=O)n(C)c(=O)n2C | BRD2 BD1 | thermal stability, DSF |  | 10 µM | ΔTm | 0.3 °C |
| CCC(/C=C1\CCn2c1nc(=O)c1cc(Cl)ccc12)CC | PBRM1 BD2 | thermal stability, DSF |  | 100 µM | ΔTm | 0.47 °C |
| Cc1ccc(C(=O)Nc2ccc(CN3CCN(C)CC3)c(C(F)(F)F)c2)cc1C#Cc1cnc2cccnn12 | ERBB3 | enzyme activity, inhibitor |  | 23.5 nM | remaining activity | 82% |
| CCC/C=C1\CCn2c1nc(=O)c1c(Cl)cccc12 | PBRM1 bromodomain | thermal stability, DSF |  | 100 µM | ΔTm | 11 °C |
| NS(=O)(=O)c1ccc(Nc2nc(-c3ccc(F)cc3)c3ccccc3n2)cc1 | BRD2 BD1 | binding, competition with immobilised ligand |  | 1 µM | remaining binding | 4% |
| CCCN1CCCn2c1nc1c2c(=O)n(C)c(=O)n1C | ADORA2B | ligand displacement, radioligand |  | 10 µM, cell membranes | inhibition | 1% |
| O=C(O)c1cccc(NC(c2ccccc2)c2ccc3ccccc3c2O)c1 (stereo not drawn) | CAAX prenyl protease 2 (Homo sapiens, UniProt Q9Y256) | enzyme activity, inhibitor |  | 10 µM | remaining activity | < 40% |
| CC(C)(C)C/C=C1\CCn2c1nc(=O)c1c(Cl)cccc12 | PBRM1 bromodomain | thermal stability, DSF |  | 100 µM | ΔTm | 7.06 °C |
| COc1cc(NC(C)=O)c(Cl)cc1C(=O)Nc1nccs1 | Muscarinic acetylcholine receptor M1 (CHRM1, Homo sapiens, UniProt P11229) | cell-free assay |  | 10 µM | inhibition | 2.6% |
| Nc1ncnc2occ(-c3ccc(NC(=O)Nc4cc(C(F)(F)F)ccc4F)cc3)c12 | ERBB3 | cell-free assay, inhibitor |  | 20 µM | remaining signal | 73% |
